DENV2 CPE = inhibitors of DENV2 cytopathic effect. DENV2-infected cells, cytopathic effect rescue, plate reader. CPE inhibition, % at 9.99 µM. AID 651640. 350,000 tested, 1.7% active; in the data active = CPE inhibition above about 20%, passing the limit was not always enough; tested in BHK-21 cells
E-selectin induc = induces E-selectin expression in human endothelial cells. HUVEC E-selectin immunofluorescence imaging; normalized: neutral wells 0, TNF-alpha wells 100. activation, % at 7.58 µM. 260,000 tested, 0.37% active;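 active = mean E-selectin-positive cell signal at least 10% of the positive control, reached in at least 60% of replicates, without over 20% cell loss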
Target sequence (P16581 whole entry, looked up): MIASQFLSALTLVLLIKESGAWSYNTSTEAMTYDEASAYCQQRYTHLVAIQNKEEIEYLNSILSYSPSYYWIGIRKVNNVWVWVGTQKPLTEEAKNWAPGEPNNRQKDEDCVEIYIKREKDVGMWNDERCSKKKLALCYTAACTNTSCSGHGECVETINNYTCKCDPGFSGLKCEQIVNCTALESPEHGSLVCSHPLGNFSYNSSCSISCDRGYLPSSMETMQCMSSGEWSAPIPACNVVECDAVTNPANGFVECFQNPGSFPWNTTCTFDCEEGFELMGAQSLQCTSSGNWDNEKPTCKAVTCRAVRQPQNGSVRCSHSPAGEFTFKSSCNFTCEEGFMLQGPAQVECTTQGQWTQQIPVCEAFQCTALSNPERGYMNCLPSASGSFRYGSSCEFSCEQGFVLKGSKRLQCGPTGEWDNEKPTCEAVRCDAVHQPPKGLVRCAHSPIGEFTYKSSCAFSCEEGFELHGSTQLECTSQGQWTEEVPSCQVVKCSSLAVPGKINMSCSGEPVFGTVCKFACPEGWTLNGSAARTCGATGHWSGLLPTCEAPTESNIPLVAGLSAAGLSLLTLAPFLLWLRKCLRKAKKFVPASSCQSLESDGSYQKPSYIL
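Test system: HUVEC; input: 3,000 HUVEC/well; measured by: immunofluorescence imaging; read-out: % PE-positive cells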
SIRT5 block = blocks human SIRT5 desuccinylation of peptide. Q9NXA8. Purified SirT5, succinyl-peptide AMC, trypsin-coupled fluorescence. inhibition, % at 15 µM. 330,000 tested, 1.1% active; in the data active = inhibition above about 15%
A number is an active result. Hits are enriched below; roughly 2.9% of the tested compounds scored in any of these assays.

Screening COc1ccc(C)cc1Nc1ncnc2c1nnn2Cc1ccccc1Cl returned DENV2 CPE inactive and E-selectin induc inactive.
Screening C[C@@H]1CN([C@H](C)CO)C(=O)c2cc(NS(=O)(=O)c3ccc(F)cc3)ccc2O[C@@H](C)CCCCO[C@H]1CN(C)C(=O)Nc1ccc(F)cc1 returned DENV2 CPE inactive and E-selectin induc inactive.
COc1ccc(NC(=O)Nc2ccc3c(c2)C(=O)N([C@@H](C)CO)C[C@H](C)[C@H](CN(C)Cc2ccc(C(=O)O)cc2)OCCCC[C@@H](C)O3)cc1 was read as DENV2 CPE 59 and E-selectin induc inactive.
For CCCC#Cc1cnc2c(c1)C(=O)N([C@@H](C)CO)C[C@@H](C)[C@H](CN(C)S(=O)(=O)c1cccc(OC)c1)O2 the results were DENV2 CPE inactive, E-selectin induc inactive and SIRT5 block 29.
Screening COc1cccc2c(=O)n(CC(=O)N3CCCc4ccccc43)ccc12 returned DENV2 CPE inactive, E-selectin induc inactive and SIRT5 block 23.0.
For CCNc1nc(NC(C)CC)nc(Oc2ccc(OCC)nn2)n1 (configuration not stated) the results were DENV2 CPE inactive, E-selectin induc inactive and SIRT5 block inactive.
C=CCN1C(=O)c2ccccc2Sc2ccc(C(=O)NC(C)C)cc21 was read as DENV2 CPE inactive, E-selectin induc inactive and SIRT5 block inactive.
`CC(C)CC(=O)Nc1ccc(-c2nc3ccccc3c(=O)[nH]2)cc1` gave DENV2 CPE inactive, E-selectin induc inactive and SIRT5 block 16.
O=[N+]([O-])c1cc([N+](=O)[O-])c(Oc2ccc(F)cc2)cc1NN1CCCCC1 was read as DENV2 CPE inactive, E-selectin induc inactive and SIRT5 block inactive.
`Cc1ccc(NC2CNC(=O)NC2=O)cc1C` (configuration not stated) gave DENV2 CPE inactive and E-selectin induc inactive.
NC(=O)N(N)c1nc(N2CCCC2)nc(N2CCCC2)n1 was read as DENV2 CPE inactive and SIRT5 block inactive.
`C[C@@H]1CCCCO[C@H](CN(C)C(=O)NC2CCCCC2)[C@@H](C)CN([C@H](C)CO)C(=O)c2cc(NC(=O)C3CCCCC3)ccc2O1` gave DENV2 CPE inactive, E-selectin induc inactive and SIRT5 block inactive.
CN1CCC(N(C)C(=S)Nc2ccc(F)cc2)CC1 was read as DENV2 CPE inactive and SIRT5 block inactive.
Screening Cc1cc(N)n(-c2ccc(S(=O)(=O)N3CCOCC3)cc2[N+](=O)[O-])n1 returned DENV2 CPE inactive, E-selectin induc inactive and SIRT5 block inactive.
Screening O=C(NCc1ccc2c(c1)OCO2)C(=O)NCC1OCCN1S(=O)(=O)c1ccc(Br)cc1 (configuration not stated) returned DENV2 CPE inactive and SIRT5 block inactive.
Screening O=C(C[C@H]1CC[C@@H](NC(=O)CC2CC2)[C@@H](CO)O1)NCc1ccc(-c2ccccc2)cc1 returned DENV2 CPE 48, E-selectin induc inactive and SIRT5 block inactive.
For O=C1C=C(/C=C/c2ccccc2)C[C@@H](c2ccc3c(c2)OCO3)C1 the results were DENV2 CPE inactive, E-selectin induc inactive and SIRT5 block inactive.
`C[C@H](CO)N1C[C@H](C)[C@@H](CN(C)C(=O)Nc2ccc(F)cc2)Oc2cc(-c3cccc(C(=O)N(C)C)c3)ccc2S1(=O)=O` gave DENV2 CPE inactive, E-selectin induc inactive and SIRT5 block inactive.
Screening COc1ccc(CCNC(=O)C/C(C)=N/NC(=O)Cc2cccc3ccccc23)cc1OC returned DENV2 CPE inactive, E-selectin induc inactive and SIRT5 block inactive.
Screening COc1ccc(S(=O)(=O)Nc2ccc3c(c2)C(=O)N(C)C[C@@H](OC)[C@@H](C)CN[C@@H](C)CO3)cc1 returned DENV2 CPE inactive, E-selectin induc inactive and SIRT5 block inactive.
CCCC#Cc1ccc([C@@H]2[C@H]3CN(Cc4cncnc4)CCCCN3[C@H]2CO)cc1 was read as DENV2 CPE 28.7, E-selectin induc inactive and SIRT5 block inactive.
`COc1ccc(NC(=O)N(C)C[C@H]2Oc3c(NC(=O)CCCCCC(=O)Nc4ccccc4N)cccc3C(=O)N([C@@H](C)CO)C[C@@H]2C)cc1` gave DENV2 CPE 30 and E-selectin induc inactive.
Screening CC(C)C(=O)N1CCC1(C)C(=O)Nc1cccc(Oc2ccccc2)c1 (configuration not stated) returned DENV2 CPE inactive and E-selectin induc inactive.
